High-throughput results deposited in PubChem by several laboratories.
An excerpt weighted towards active compounds, which were near 2% of everything screened.
LMP1 NFkB inh = EBV LMP1-driven NF-kappaB luciferase reporter inhibitors, primary screen, cell-based, luminescence, single point. LMP1-induced NF-kappaB luciferase reporter cells. inhibition, % at 12.5 µM. 350,000 compounds, 0.69% hits. AID 504558, 2011; in the data active = inhibition above about 41%;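 also: 0% = neutral control wells and 100% = reference inhibitor control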
NR2E3 ag-1 = NR2E3 agonists in two-hybrid cells, primary screen, cell-based, luminescence, CHO-S, Gal4-NCOR/VP16-NR2E3; luciferase; inhibition of corepressor binding, % at 3.98 µM; 360,000 compounds, 0.35% hits;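 active = inhibition above the mean of all tested compounds plus 3 SD, cut at about 70% in these data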;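 also: 0% = DMSO with NR2E3 transfected cells and 100% = cells lacking NR2E3 construct; higher means lower luciferase signal from less NR2E3 corepressor binding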
Target sequence (Q9Y5X4 whole entry, looked up, the tested form may be a part): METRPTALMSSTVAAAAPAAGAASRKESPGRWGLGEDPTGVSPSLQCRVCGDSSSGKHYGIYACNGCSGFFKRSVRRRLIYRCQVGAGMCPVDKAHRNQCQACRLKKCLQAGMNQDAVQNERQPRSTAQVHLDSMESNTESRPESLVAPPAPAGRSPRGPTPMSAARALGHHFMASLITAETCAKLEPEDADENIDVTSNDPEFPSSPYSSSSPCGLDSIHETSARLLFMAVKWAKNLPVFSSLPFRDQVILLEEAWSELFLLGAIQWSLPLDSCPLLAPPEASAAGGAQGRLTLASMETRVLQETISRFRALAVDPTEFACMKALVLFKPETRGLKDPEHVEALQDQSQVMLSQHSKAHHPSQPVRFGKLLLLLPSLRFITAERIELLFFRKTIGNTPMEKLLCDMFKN
HIF act = HIF pathway transcriptional activators, primary screen, cell-based, U2OS HRE-luciferase, luminescence. U2OS HRE-luciferase reporter; normalized: DMSO 0%, desferrioxamine 100%. activation, % at 7.5 µM (by protocol). 300,000 compounds, 0.32% hits;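 active = mean activation of at least 10% of the iron chelator positive control signal, with at least half of replicates also reaching 10%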
TROY signal inh = inhibitors of TROY-driven NF-kB signaling, primary screen, Q293 LMP1-TROYcd cells, NF-kB luciferase, uHTS; inhibition, % at 10 µM; Q293 LMP1-TROYcd NF-kB luciferase reporter, 4 h; 360,000 compounds, 0.98% hits;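 active = compounds whose plate-normalised and pattern-corrected inhibition of the luciferase reporter signal at the single screening dose is 50% or more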
NR2E3 ag-2 = inhibitors of NR2E3-RetCOR corepressor binding, primary screen, NR2E3 agonist project, biochemical, TR-FRET, GST-NR2E3, biotin-RetCOR; inhibition of corepressor binding, % at 4.78 µM; 320,000 compounds, 0.12% hits; AID 2300, 2010; 1536-well;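 active = percent inhibition above the cutoff of mean plus 3 SD of all tested compounds, set per screening campaign, cut at about 20% in these data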;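 also: 0% = DMSO wells and 100% = biotin wells as full block of FRET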
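System: GST-NR2E3 and biotin-RetCOR proteins; probe or stimulus: 7 nM biotin-RetCOR; doses: compound at 4.8 µM, single dose; schedule: Compound–protein incubation for 5 h at 4 °C; detection: time-resolved FRET; read-out: percent inhibition; controls: biotin wells as high control, 0.6% DMSO wells as low control; format: 1536-well plates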
Starred values were filed as active, the others as inactive; . = not tested or not shown.

SMILES	LMP1 NFkB inh	NR2E3 ag-1	HIF act	TROY signal inh	NR2E3 ag-2
CCOCCCNC(=O)c1ccc(NC(=O)C2CCCO2)cc1 (configuration not stated)	0	-5	1	6	-2
CC(C)Oc1ccc(CNC(=O)CC(c2ccccc2)c2cc(Cl)ccc2O)cc1 (configuration not stated)	-2	-12	-1	56*	7
COc1ccc(/C=C/C(=O)NCCSCc2ccco2)cc1OC	6	-10	57*	11	3
Cn1nnnc1Sc1ncnc2scc(-c3ccc4c(c3)OCO4)c12	10	47	.	13	.
O=C(O)C1CCCCC1C(=O)N1CC=C(c2ccccc2)CC1 (configuration not stated)	12	24	0	68*	-4
CCOC(=O)c1c(C)[nH]c(C2=NNC(=NC3CC3)SC2)c1C	50*	2	2	84*	-1
COC(=O)C1=C(C)NC(C)=C(C(=O)OC)C1C(=O)OCC(=O)N1CCCCC1C (configuration not stated)	1	14	.	-7	.
COC(=O)CC1C(=O)NCCN1C(=O)CSc1nnc(Nc2ccc(OC)cc2)s1 (configuration not stated)	0	-23	236*	-6	1
CCCCCc1ccc(OCCCC[n+]2ccc(C)cc2)c(CCCCC)c1	20	-15	.	50*	-3
COc1ccc(NS(=O)(=O)c2cc(NC(=O)c3ccc(=O)[nH]c3)ccc2C)cc1	1	-37	.	14	-1
CC(C)C(=O)NC(c1ccco1)c1ccc2cccnc2c1O (configuration not stated)	21	-54	22*	11	0
COc1ccc([C@H]2CC(=O)C[C@@H](CCn3cc(-c4ccccn4)nn3)O2)cc1	.	2	.	4	.
COc1ccccc1-c1cc(C(F)(F)F)nc(S(=O)(=O)CCCC(=O)NCc2ccc(F)cc2)n1	14	6	26*	84*	3
CCOC(=O)c1sc2nc3c(cc2c1N)COC(C(C)C)C3 (configuration not stated)	-7	-33	-3	66*	4
O=c1cc(-c2ccccc2Cl)oc2c(NS(=O)(=O)c3cc(Cl)cc(Cl)c3O)ccc(O)c12	12	-20	0	68*	4
COc1ccc(CCNC(=O)c2ccc(Cl)cc2)cc1	1	-10	1	-18	0
CSc1cccc(NC(=O)c2sc3nc4n(c(=O)c3c2C)CCC4)c1	-10	-75	4	-14	4
FC(F)(F)c1cccc(NC(=S)NCc2ccc(Cl)cc2)c1	-4	6	0	60*	3
Cc1ccc2nc(-c3ccc4c(c3)OCCO4)cn2c1	85*	-27	-6	78*	-1
O=C(/C=C/c1ccc2c(c1)OCCCO2)c1ccccc1O	-18	-105	3	56*	-2
Cc1cccc(NC(=S)N2CCN(c3cc(C)ccc3C)CC2)c1	4	-18	0	15	0
O=C(c1ccc(CNS(=O)(=O)c2ccc(F)cc2)cc1)N1CCCCCC1	-13	-37	.	19	.
COc1ccc(CCNC(=O)/C=C/c2ccco2)cc1OC	-5	-65	0	1	-2
O=c1c2c(-c3ccccc3)csc2nc2c3ccccc3c(NCCN3CCOCC3)nn12	-46	15	-6	6	.
O=C(O)c1ccc(-n2cncn2)c([N+](=O)[O-])c1	49*	5	0	-3	1
SMILES	LMP1 NFkB inh	NR2E3 ag-1	HIF act	TROY signal inh	NR2E3 ag-2
CCCc1nnc(NC(=O)CS(=O)(=O)c2ccc(C)cc2)s1	-3	-73	0	-17	-4
O=C(COC(=O)C12CC3CC(CC(C3)C1)C2)NNC(=O)c1ccccc1	-2	0	.	-8	.
Cc1c(C(=O)N2CCN(Cc3ccc4c(c3)OCO4)CC2)sc2ncnc(N3CCN(c4ccccc4)CC3)c12	21	-6	0	53*	1
CCOC(=O)C(=CNc1ccc(NC2=NCC(C)S2)cc1)C(=O)OCC (configuration not stated)	23	-30	17*	21	3
CCCCNC(=S)Nc1cccc2cnccc12	5	-4	3	22	-1
O=C1CN(c2ccccc2)C(=O)N1	-5	0	48*	-5	-3
